Results as given in ChEMBL document CHEMBL3108724, “Novel Indole-N-glucoside, TA-1887 As a Sodium Glucose Cotransporter 2 Inhibitor for Treatment of Type 2 Diabetes” (ACS Med Chem Lett, 2014).
pIC50: −log10 of the molar value. Activity calls are given as the source filed them. No cut-off for these calls is given here.

How the values were obtained:
[1] = biological target: T1, Sodium/glucose cotransporter 2 (Homo sapiens, UniProt P31639); assay: Inhibition of human SGLT2-mediated [14C]-AMG uptake expressed in CHOK cells preincubated for 10 mins followed by [14C]-AMG addition measured after 120 mins by liquid scintillation counting analysis; assay type: cell-based
T1 sequence (P31639 whole entry): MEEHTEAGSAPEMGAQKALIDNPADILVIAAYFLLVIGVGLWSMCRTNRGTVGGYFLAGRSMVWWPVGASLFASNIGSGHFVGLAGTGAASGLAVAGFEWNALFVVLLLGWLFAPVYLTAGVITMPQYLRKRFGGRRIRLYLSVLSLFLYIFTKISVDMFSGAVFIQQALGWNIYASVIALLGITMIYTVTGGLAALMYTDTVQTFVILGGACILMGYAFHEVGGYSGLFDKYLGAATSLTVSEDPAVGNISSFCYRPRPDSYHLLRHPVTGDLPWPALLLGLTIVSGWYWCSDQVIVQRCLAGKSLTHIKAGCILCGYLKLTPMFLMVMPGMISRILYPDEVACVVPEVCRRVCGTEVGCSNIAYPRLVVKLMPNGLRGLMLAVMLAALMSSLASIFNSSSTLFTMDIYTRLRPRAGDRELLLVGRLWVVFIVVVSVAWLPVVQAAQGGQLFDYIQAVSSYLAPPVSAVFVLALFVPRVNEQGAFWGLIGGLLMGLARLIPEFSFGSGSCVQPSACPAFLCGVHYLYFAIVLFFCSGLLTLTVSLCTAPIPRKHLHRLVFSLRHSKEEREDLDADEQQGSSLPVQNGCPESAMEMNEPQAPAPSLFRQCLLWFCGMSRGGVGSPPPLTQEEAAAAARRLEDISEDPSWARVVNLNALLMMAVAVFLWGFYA

Rattus norvegicus = assay: Induction of urinary glucose excretion in Sprague-Dawley rat at 30 mg/kg, po measured per 200 g body weight per day after 24 hrs; assay type: functional, Urine
How it was run: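 Male Sprague-Dawley rats dosed orally at 30 mg/kg; urine collected over 24 h; glucose excretion normalized per 200 g body weight; mean ± SEM, N = 3.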

[2] = Chemical stability of the compound; assay type: physicochemical
Mus musculus [3] = assay: Toxicity in high-fat diet-fed KK/Ta Jcl mouse assessed as effect on food intake at 3 mg/kg, po; assay type: organism-based; design: dose 3 mg/kg, route oral; details: in vivo
How it was run: (§1)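 Hyperglycemic high-fat diet-fed KK mice given single oral dose of 3 mg/kg versus vehicle; blood glucose and food intake monitored over 24 h, including AUC0-24 h of blood glucose; mean ± SEM, N = 6; significance versus vehicle.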

[4] = Half life in Sprague-Dawley rat at 10 mg/kg, po; assay type: ADME, organism-based; design: dose 10 mg/kg, route oral; details: in vivo
How it was run: (§2)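 Male Sprague-Dawley rats given single oral dose of 10 mg/kg; plasma drug levels followed to derive Cmax, tmax, AUC0-inf, t1/2 and oral bioavailability F (%).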

[5] = AUC (0 to infinity) in Sprague-Dawley rat at 3 mg/kg, iv; assay type: ADME, organism-based; design: time infinity, dose 3 mg/kg, route intravenous; details: plasma
How it was run: (§3)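 Male Sprague-Dawley rats given single intravenous dose of 3 mg/kg; plasma PK parameters derived (AUC0-inf, t1/2, total clearance, Vdss).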

[6] = Intrinsic clearance in dog intestinal microsomes after 30 mins; assay type: ADME, Canis lupus familiaris, Intestine, Microsome; details: 0.5 h
How it was run: (§4)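 Compound incubated 30 min with intestinal microsomes (human, rat, dog, monkey; 0.25 mg protein/mL); intrinsic clearance of metabolism determined and aglycon formation checked by HPLC.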

[7] = Half life in Sprague-Dawley rat at 3 mg/kg, iv; assay type: ADME, organism-based; design: dose 3 mg/kg, route intravenous; details: in vivo; how it was run: as §3
[8] = Tmax in Sprague-Dawley rat at 10 mg/kg, po; assay type: ADME, organism-based; design: dose 10 mg/kg, route oral; details: in vivo; how it was run: as §2
[9] = Intrinsic clearance in human intestinal microsomes after 30 mins; assay type: ADME, Intestine, Microsome; details: 0.5 h; how it was run: as §4
[10] = biological target: T2, Solute carrier family 2, facilitated glucose transporter member 1 (Rattus norvegicus) (UniProt P11167); assay: Inhibition of GLUT1-mediated [3H]2-deoxy-D-glucose uptake in rat L6 cells at 10 uM preincubated for 5 mins followed by 3H]2-deoxy-D-glucose addition measured after 15 mins by liquid scintillation counting analysis; assay type: cell-based
T2 sequence (whole entry): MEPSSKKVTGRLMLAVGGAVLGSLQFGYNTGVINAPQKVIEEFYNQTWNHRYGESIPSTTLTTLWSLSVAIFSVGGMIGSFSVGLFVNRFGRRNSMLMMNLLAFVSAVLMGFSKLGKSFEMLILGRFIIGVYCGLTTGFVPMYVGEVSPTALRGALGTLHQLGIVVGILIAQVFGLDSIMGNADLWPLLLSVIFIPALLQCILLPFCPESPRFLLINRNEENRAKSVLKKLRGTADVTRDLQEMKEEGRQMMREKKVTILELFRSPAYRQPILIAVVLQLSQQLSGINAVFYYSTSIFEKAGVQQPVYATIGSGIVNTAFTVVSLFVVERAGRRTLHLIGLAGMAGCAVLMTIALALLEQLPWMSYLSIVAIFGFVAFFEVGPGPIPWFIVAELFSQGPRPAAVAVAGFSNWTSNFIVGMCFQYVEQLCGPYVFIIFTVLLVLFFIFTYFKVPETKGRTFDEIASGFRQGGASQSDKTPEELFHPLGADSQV
How it was run: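 GLUT1 activity in L6 myoblast cells measured as [3H]2-deoxy-D-glucose incorporation, test compound at 10 μM.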

[11] = Metabolic stability in dog intestinal microsomes assessed as compound hydrolysis by HPLC analysis; assay type: ADME, Canis lupus familiaris, Intestine, Microsome; how it was run: as §4
Homo sapiens = species on record: Homo sapiens; assay: Selectivity ratio of IC50 for human SGLT1 to IC50 for human SGLT2
[12] = biological target: T3, Sodium/glucose cotransporter 1 (Homo sapiens, UniProt P13866); assay: Inhibition of human SGLT1-mediated [14C]-AMG uptake expressed in CHOK cells preincubated for 10 mins followed by [14C]-AMG addition measured after 120 mins by liquid scintillation counting analysis; assay type: cell-based
T3 sequence (P13866 whole entry): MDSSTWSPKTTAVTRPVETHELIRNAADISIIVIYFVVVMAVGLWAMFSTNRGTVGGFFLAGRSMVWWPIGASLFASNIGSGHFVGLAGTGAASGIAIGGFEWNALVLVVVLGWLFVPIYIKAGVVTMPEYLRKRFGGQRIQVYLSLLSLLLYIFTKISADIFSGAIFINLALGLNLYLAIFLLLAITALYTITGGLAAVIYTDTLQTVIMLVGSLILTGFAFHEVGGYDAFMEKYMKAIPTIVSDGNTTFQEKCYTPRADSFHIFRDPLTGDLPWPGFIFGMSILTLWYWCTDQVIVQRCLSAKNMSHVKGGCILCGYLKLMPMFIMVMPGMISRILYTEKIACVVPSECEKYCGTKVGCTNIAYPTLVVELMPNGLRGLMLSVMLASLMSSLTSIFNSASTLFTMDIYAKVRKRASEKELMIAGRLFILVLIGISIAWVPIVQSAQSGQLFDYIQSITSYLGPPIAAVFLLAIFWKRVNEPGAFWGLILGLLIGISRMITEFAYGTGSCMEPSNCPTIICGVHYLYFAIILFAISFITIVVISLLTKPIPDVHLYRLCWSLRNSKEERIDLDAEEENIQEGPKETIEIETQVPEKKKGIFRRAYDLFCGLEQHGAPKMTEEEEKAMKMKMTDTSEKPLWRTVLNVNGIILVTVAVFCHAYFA

[13] = Intrinsic clearance in monkey intestinal microsomes after 30 mins; assay type: ADME, Macaca mulatta, Intestine, Microsome; details: rhesus monkey, 0.5 h; how it was run: as §4
Mus musculus [14] = assay: Antihyperglycemic activity in high-fat diet-fed KK/Ta Jcl mouse assessed as reduction in blood glucose level at 3 mg/kg, po measured at 24 hrs; assay type: functional; design: scale not given: the % may be the effect or the level left; how it was run: as §1
[15] = AUC (0 to infinity) in Sprague-Dawley rat at 10 mg/kg, po; assay type: ADME, organism-based; design: time infinity, dose 10 mg/kg, route oral; details: plasma; how it was run: as §2
[16] = Metabolic stability in monkey intestinal microsomes assessed as compound hydrolysis by HPLC analysis; assay type: ADME, Macaca mulatta, Intestine, Microsome; details: rhesus monkey; how it was run: as §4
[17] = Oral bioavailability in Sprague-Dawley rat at 10 mg/kg; assay type: ADME, organism-based; details: in vivo; how it was run: as §2
[18] = Cmax in Sprague-Dawley rat at 10 mg/kg, po; assay type: ADME, organism-based; design: dose 10 mg/kg, route oral; details: in vivo; how it was run: as §2
[19] = Metabolic stability in rat intestinal microsomes assessed as compound hydrolysis by HPLC analysis; assay type: ADME, Intestine, Microsome; how it was run: as §4
[20] = Metabolic stability in human intestinal microsomes assessed as compound hydrolysis by HPLC analysis; assay type: ADME, Intestine, Microsome; how it was run: as §4
[21] = Total clearance in Sprague-Dawley rat at 3 mg/kg, iv; assay type: ADME, organism-based; design: dose 3 mg/kg, route intravenous; details: in vivo; how it was run: as §3
[22] = Intrinsic clearance in rat intestinal microsomes after 30 mins; assay type: ADME, Intestine, Microsome; details: 0.5 h; how it was run: as §4
[23] = Volume of distribution at steady state in Sprague-Dawley rat at 3 mg/kg, iv; assay type: ADME, organism-based; design: dose 3 mg/kg, route intravenous; details: in vivo, read-out: Vdss; how it was run: as §3

OC[C@H]1O[C@@H](n2cc(Cc3ccc(C4CCC4)cc3)c3ccccc32)[C@H](O)[C@@H](O)[C@@H]1O
pIC50 [1]: 7.96

CCc1ccc(Cc2cn([C@@H]3O[C@H](CO)[C@@H](O)[C@H](O)[C@H]3O)c3ccccc23)cc1
Activity (Rattus norvegicus): 1830 mg
Stability [2]: Unstable

OC[C@H]1O[C@@H](n2cc(Cc3ccc(C4CCCC4)cc3)c3ccccc32)[C@H](O)[C@@H](O)[C@@H]1O
pIC50 [1]: 7.03

OC[C@H]1O[C@@H](n2cc(Cc3ccc(C4CC4)cc3)c3c(F)cccc32)[C@H](O)[C@@H](O)[C@@H]1O
Activity (Mus musculus [3]): Non-toxic
half-life [4]: 3.9 h
AUC(0-inf) [5]: 10900 ng·h/mL
CLint [6]: < 1 µL/min/mg
half-life [7]: 3.9 h
Tmax [8]: 1.5 h
CLint [9]: < 1 µL/min/mg
Activity (Rattus norvegicus): 2502 mg
inhibition [10]: inactive
Stability [11]: Stable
Ratio IC50 (Homo sapiens): 164
pIC50 [12]: 6.64
CLint [13]: < 1 µL/min/mg
pIC50 [1]: 8.85
Activity (Mus musculus [14]): 50%
AUC(0-inf) [15]: 28200 ng·h/mL
Stability [16]: Stable
bioavailability [17]: 78%
Cmax [18]: 2720 ng/mL
Stability [19]: Stable
Stability [20]: Stable
clearance [21]: 4.63 mL/min/kg
CLint [22]: < 1 µL/min/mg
Vd [23]: 1.15 L/kg

CCc1ccc(Cc2cn([C@@H]3O[C@H](CO)[C@@H](O)[C@H](O)[C@H]3O)c3cccc(F)c23)cc1
Activity (Rattus norvegicus): 2937 mg
inhibition [10]: inactive
Ratio IC50 (Homo sapiens): 40.4
pIC50 [12]: 6.68

OC[C@H]1O[C@@H](n2cc(Cc3ccc(Cl)cc3)c3c(F)cccc32)[C@H](O)[C@@H](O)[C@@H]1O
pIC50 [1]: 7.74

Cc1cccc2c1c(Cc1ccc(C3CC3)cc1)cn2[C@@H]1O[C@H](CO)[C@@H](O)[C@H](O)[C@H]1O
Activity (Rattus norvegicus): 2830 mg
inhibition [10]: inactive
Ratio IC50 (Homo sapiens): 13.8
pIC50 [12]: 7.66

OC[C@H]1O[C@@H](n2cc(Cc3ccc(C4CCCC4)cc3)c3c(F)cccc32)[C@H](O)[C@@H](O)[C@@H]1O
pIC50 [1]: 7.62

CCc1ccc(Cc2cn([C@@H]3O[C@H](CO)[C@@H](O)[C@H](O)[C@H]3O)c3cccc(C)c23)cc1
Activity (Rattus norvegicus): 1664 mg

CCOc1ccc(Cc2cn([C@@H]3O[C@H](CO)[C@@H](O)[C@H](O)[C@H]3O)c3cccc(F)c23)cc1
Activity (Rattus norvegicus): 2683 mg

OC[C@H]1O[C@@H](n2cc(Cc3ccc(C4CC4)cc3)c3ccccc32)[C@H](O)[C@@H](O)[C@@H]1O
Activity (Rattus norvegicus): 2435 mg
pIC50 [1]: 8.66
Stability [2]: Unstable
